{"source": "ChEMBL document CHEMBL1833793", "about": "(Bioorg Med Chem Lett, 2011)", "key": {"[1]": {"test": "Tmax in Sprague-Dawley rat at 1 mg/kg, iv and 2 mg/kg, po by HPLC analysis", "assay_type": "ADME, organism-based", "settings": "in vivo", "how_it_was_run": "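Male Sprague–Dawley rats (n = 2) with jugular and carotid cannulae, 200–250 g, dosed 1 mg/kg iv and 2 mg/kg po in crossover after a 24 h washout. Vehicle was 20% beta-cyclodextrin, pH adjusted with methanesulfonic acid. Twelve serial blood samples were taken over 24 h, plasma measured by HPLC-MS/MS, and parameters derived by noncompartmental analysis.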"}, "[2]": {"test": "Drug uptake in brain of cPP-induced feeding rat model at 10 mg/kg, po after 4 hrs", "assay_type": "ADME, organism-based", "set-up": "dose 10 mg/kg, route oral", "settings": "read-out: Drug uptake", "how_it_was_run": "(§1)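 Satellite rats (n = 2/dose) sampled each week alongside the cPP feeding test; Lu-series dosed po at 3, 10 or 30 mg/kg as suspension in 20% HP-β-cyclodextrin; plasma (ng/mL) and brain tissue (ng/g) levels taken at 1, 2, 4, 6 and 24 h post-dose; mean ± SD reported.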"}, "Rattus norvegicus": {"system": "Rattus norvegicus", "test": "Antistress activity against chronic mild stress Sprague-Dawley rat model assessed as increase in sucrose consumption at 10 mg/kg, ip bid measured after 4 weeks", "assay_type": "functional", "settings": "route intraperitoneal"}, "[3]": {"test": "Plasma concentration in cPP-induced feeding rat model at 3 mg/kg, po after 2 hrs", "assay_type": "ADME, organism-based", "set-up": "dose 3 mg/kg, route oral", "how_it_was_run": "as §1"}, "[4]": {"test": "Half life in mouse at 1 mg/kg, iv and 2 mg/kg, po by HPLC analysis", "assay_type": "ADME, organism-based", "settings": "in vivo"}, "[5]": {"test": "Drug uptake in brain of cPP-induced feeding rat model at 3 mg/kg, po after 2 hrs", "assay_type": "ADME, organism-based", "set-up": "dose 3 mg/kg, route oral", "settings": "read-out: Drug uptake", "how_it_was_run": "as §1"}, "[6]": {"test": "Plasma concentration in cPP-induced feeding rat model at 3 mg/kg, po after 4 hrs", "assay_type": "ADME, organism-based", "set-up": "dose 3 mg/kg, route oral", "how_it_was_run": "(§2)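 Satellite rats (n = 2/dose per week), cannulated in the lateral cerebral ventricle for the feeding study, dosed orally at 3, 10 or 30 mg/kg as a suspension in 20% HP-β-cyclodextrin. Plasma was sampled 1, 2, 4, 6 or 24 h after dosing, alongside i.c.v. cPP (0.6 nmol) feeding tests. Values are given as mean with SD.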"}, "Brain": {"system": "Brain", "test": "Free drug level in brain of cPP-induced feeding rat model", "assay_type": "ADME, tissue-based", "settings": "in vivo"}, "[7]": {"test": "Plasma concentration in cPP-induced feeding rat model at 30 mg/kg, po after 1 hr", "assay_type": "ADME, organism-based", "set-up": "dose 30 mg/kg, route oral", "how_it_was_run": "as §2"}, "[8]": {"target": "T1, Neuropeptide Y receptor type 1 (Homo sapiens, UniProt P25929)", "T1 sequence (P25929 whole entry)": "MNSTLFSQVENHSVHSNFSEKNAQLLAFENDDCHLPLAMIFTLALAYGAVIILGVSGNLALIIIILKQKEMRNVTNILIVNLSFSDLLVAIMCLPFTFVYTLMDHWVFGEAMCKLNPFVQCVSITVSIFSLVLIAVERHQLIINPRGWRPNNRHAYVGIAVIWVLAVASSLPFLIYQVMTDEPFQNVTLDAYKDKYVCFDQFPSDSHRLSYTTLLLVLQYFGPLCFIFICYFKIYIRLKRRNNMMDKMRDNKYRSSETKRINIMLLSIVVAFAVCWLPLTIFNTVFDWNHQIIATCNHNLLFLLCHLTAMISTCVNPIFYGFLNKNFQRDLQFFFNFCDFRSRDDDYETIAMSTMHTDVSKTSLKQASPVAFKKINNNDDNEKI", "test": "Antagonist activity at human NPY1 receptor assessed as calcium mobilization by FLIPR assay", "assay_type": "functional"}}}
{"smiles": "CS(=O)(=O)NC[C@H]1CC[C@H](Nc2nc3c(s2)CCSc2ccccc2-3)CC1", "values": [{"measurement": "Tmax", "setting": "[1]", "result": 1.9, "unit": "h"}, {"measurement": "concentration at 4 h", "setting": "[2]", "result": 172, "unit": "ng/g"}, {"measurement": "Activity", "setting": "Rattus norvegicus", "result": ">10", "unit": "%"}, {"measurement": "concentration at 2 h", "setting": "[3]", "result": 87, "unit": "ng/mL"}, {"measurement": "half-life", "setting": "[4]", "result": 8.2, "unit": "h"}, {"measurement": "concentration at 2 h", "setting": "[5]", "result": 87, "unit": "ng/g"}, {"measurement": "concentration at 4 h", "setting": "[6]", "result": 52, "unit": "ng/mL"}, {"measurement": "Drug uptake", "setting": "Brain", "result": 0.4, "unit": "nM"}, {"measurement": "concentration at 1 h", "setting": "[7]", "result": 267, "unit": "ng/mL"}, {"measurement": "IC50", "setting": "[8]", "result": "> 1000", "unit": "nM"}]}
